SIAE primary = human SIAE inhibition, primary screen | inhibition, % at 9.66 µM | 370,000 compounds, 0.69% hits | SIAE FP-Rh probe binding, fluorescence polarization;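 active = inhibition above a cutoff: mean of compounds within the control limits plus 3 SD of those, cut at about 17% in these data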;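 also: 0% = plate median of compound wells and 100% = probe without SIAE protein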
ABHD4 inh = ABHD4 (mouse) inhibition, primary FP screen. purified mABHD4, FP-Rh probe fluorescence polarization. inhibition, % at 8.92 µM. 370,000 compounds, 0.54% hits;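 active = inhibition exceeding the mean over every tested compound plus 3 SD, cut at about 30% in these data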;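 also: 0% = plate median of compound wells and 100% = S159A mutant with DMSO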
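Test system: mouse ABHD4 enzyme, wild type. Reagent: FP-Rh fluorescent activity-based probe, added after compound pre-incubation. Timing: pre-incubation 45 min, probe exposure 60 min, at 25 °C. Technique: FP readout, ex 525 nm / em 598 nm. Benchmarks: high control S159A mutant with DMSO, low control median of compound wells.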
HTRA1 inh = inhibitors of human serine peptidase HTRA1; AID 504803; Q92743; inhibition, % at 5.96 µM; 340,000 compounds, 0.5% hits; recombinant HTRA1, FP-rhodamine activity-based probe, fluorescence polarization; in the data active = inhibition above about 36%;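 also: 0% = enzyme with DMSO and 100% = wells lacking enzyme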
DDE Tn6 FP inh = disrupts Tn6 cyclic peptide binding to fibrin D-Dimer-E complex; AID 720509; 370,000 compounds, 0.21% hits; Fibrin DD(E) TRITC-Tn6 fluorescence polarization displacement; P02675; inhibition, % at 8.3 µM;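 active = inhibition above a per-campaign cutoff: mean of compounds within control limits plus 3 SD, cut at about 15% in these data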;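 also: 0% = median of all compound wells on the plate and 100% = blocking peptide control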
Target sequence (P02675 whole entry, looked up): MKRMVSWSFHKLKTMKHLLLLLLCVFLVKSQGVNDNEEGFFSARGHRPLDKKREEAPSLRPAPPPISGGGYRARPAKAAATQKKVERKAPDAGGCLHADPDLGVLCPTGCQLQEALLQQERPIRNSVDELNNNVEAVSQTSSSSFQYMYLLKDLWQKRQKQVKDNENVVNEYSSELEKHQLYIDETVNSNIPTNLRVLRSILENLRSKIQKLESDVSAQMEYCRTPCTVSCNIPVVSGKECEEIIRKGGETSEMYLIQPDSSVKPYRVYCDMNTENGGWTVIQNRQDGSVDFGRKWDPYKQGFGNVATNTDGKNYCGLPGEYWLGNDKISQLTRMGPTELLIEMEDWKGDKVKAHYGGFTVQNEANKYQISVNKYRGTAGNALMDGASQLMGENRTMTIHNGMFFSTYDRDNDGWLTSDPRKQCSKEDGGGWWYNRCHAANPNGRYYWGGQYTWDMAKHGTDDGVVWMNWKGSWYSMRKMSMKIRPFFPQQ
Tn7 DDE FP = DD(E)-Tn7 binding inhibition, primary FP screen; AID 720508; 370,000 compounds, 0.13% hits; inhibition, % at 8.3 µM; P02675; FP displacement of FITC-Tn7 peptide from fibrin DD(E); 0% = median of compound wells per plate;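 active = inhibition above the mean of compounds falling within the control limits plus 3 SD of them, cut at about 14% in these data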;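 also: 0% = plate median of compound wells and 100% = 10 µM Aha-Tn7 peptide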
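Measure: % inhibition scaled between sample-field median and high-control FP; Test system: human fibrin DD(E); Quantity: 2 µM final DD(E) protein; Doses: one dose, 8.3 µM nominal; Schedule: compound with protein 10 min, then 3 h after probe, room temperature; Detection: fluorescence polarization; Medium: Tris buffer with calcium and detergent, pH 7.8.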
TCR CD3 inh = blocks the human TCR-CD3 interaction; AID 651800; 360,000 compounds, 0.37% hits; inhibition, % at 9.4 µM; TAMRA-labeled TCR probe fluorescence, biochemical;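 also: recombinant mutant TCR 2C K166C tagged with TAMRA read by polarization; 0% = receptor in buffer alone and 100% = receptor with positive control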
BSA TAMRA ctr = BSA probe counter-screen for TCR-CD3 inhibitors; shares compounds with TCR CD3 inh; TAMRA-labeled BSA probe fluorescence counterscreen; inhibition, % at 9.4 µM; 1,200 compounds, 10% hits; AID 652035; in the data active = inhibition above about 23%;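 also: 0% = buffer low control and 100% = reference high control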
TCR-CD3 inh conf = TCR-CD3 interaction inhibition, confirmation. inhibition, % at 9.4 µM. 1,200 compounds, 48% hits. shares compounds with TCR CD3 inh. AID 652036. TAMRA-labeled TCR probe fluorescence binding assay
An asterisk follows results filed as active; x = no result shown. Sampled rows, rich in hits. Any-hit rate of the full collection: about 1.8%. Rule as the data show it, unless noted: active = inhibition above about 19%; inactive = the rest.

SMILES	SIAE primary	ABHD4 inh	HTRA1 inh	DDE Tn6 FP inh	Tn7 DDE FP	TCR CD3 inh	BSA TAMRA ctr	TCR-CD3 inh conf
Cc1nc(S/C(=C/c2ccc(-c3ccc(C(=O)O)cc3)o2)C(=O)O)n[nH]1	-16	22	1	-15	-1	68*	-7	51*
O=C(N/N=C/c1cc([N+](=O)[O-])ccc1O)c1cccc(N2CCCC2=O)c1	2	11	-4	1	6	46*	-10	37*
O=C(/C=C/c1cccs1)c1ccc(NC(=O)c2cccc(Br)c2)cc1	-13	-36	-54	-3	-1	42*	3	12
CCCCCCNC(=O)C1CSCCS(=O)(=O)N1Cc1ccc(C)cc1 (stereo not drawn)	-2	-6	x	-4	-5	x	x	x
CCCOc1ccc(C(=O)NNC(=S)NC(=O)c2ccco2)cc1	2	5	10	-10	5	20*	-13	14
O=S(=O)(c1cc(O)ccc1O)c1cccc2c(S(=O)(=O)c3cc(O)ccc3O)cccc12	-3	-10	5	-7	-5	25*	-9	12
Cc1cc(C)c2c(N)c(C(=O)NN)sc2n1	13	14	28	3	-2	38*	-8	29*
N#Cc1cccc(-c2csc(C(O)c3ccc(F)cc3)n2)c1 (stereo not drawn)	-3	-8	x	0	-1	1	x	x
O=C(Nc1ccc(Cl)c(Cl)c1)O/N=C/c1ccncc1	-121	-45	-81	-4	-2	42*	10	20*
COc1ccc(NC(=O)COc2coc(CN3CCN(c4ccccc4)CC3)cc2=O)cc1	9	-2	-1	-8	0	4	x	x
CC[C@H](C)[C@H](NC(=O)OCc1ccccc1)C(=O)OCC(=O)N1CCN(c2ccc(F)cc2)CC1	6	3	-6	4	-3	2	x	x
O=C1Nc2ccccc2/C1=C\C(=O)c1ccccc1	-5	7	-7	6	1	0	x	x
Cc1ccc(Cc2c(-c3cccc(Br)c3)nc3ccc(C)cn23)cc1	-8	2	x	-1	9	77*	-9	-1
Cc1ccc(C(=O)N2CCC(N3CCC(C(=O)N4CCOCC4)CC3)CC2)cc1C	2	-1	2	-3	-3	4	x	x
O=C(OCc1ccccc1)[C@H](Cc1ccccc1)NC(=O)[C@@H]1CC=C[C@@H]2CCN(C3CCCCC3)C(=O)[C@@H]21	-9	10	x	-2	6	x	x	x
C/C(=N\NC(=O)c1nnn(-c2nonc2N)c1-c1ccccc1)c1ccccc1O	0	-4	23	-3	-1	49*	-7	30*
COc1ccccc1C(=O)NC1CCCCN(Cc2ccccc2C)C1=O (stereo not drawn)	8	2	x	-2	0	x	x	x
C/C(=N\NC(=O)c1ccccc1O)C1CC1	0	4	13	7	2	25*	41*	23*
C[C@@H](c1ccccc1)N1C[C@@H](COCc2ccccc2)Oc2cc(N3CCC[C@H]3CO)ccc2S1(=O)=O	-11	-2	x	1	1	0	x	x
CCc1ccc(N2CC(C(=O)N/N=C/c3cc([N+](=O)[O-])ccc3O)CC2=O)cc1 (stereo not drawn)	-3	3	x	-2	-6	31*	-9	26*
Cc1oc2cc3oc(=O)c(CCC(=O)N(C)CC(=O)O)c(C)c3cc2c1C	-3	-10	4	-9	6	-5	x	x
O=C(CCc1ccc(S(=O)(=O)N2CCOCC2)cc1)Nc1cc(Cl)ccc1N1CCOCC1	7	-2	1	-6	-6	21*	6	3
O=C1NC[C@@H](CCCCN2CCN(Cc3ccccc3)C(=O)C2=O)N(CC2CCCCC2)C1=O	11	-10	x	-2	1	0	x	x
CCOC(=O)Cc1csc(NC(=O)CSc2nnc(-c3ccncc3)o2)n1	5	4	x	3	-7	2	x	x
O=C(COC(=O)C1=COCCO1)Nc1ccccc1	-3	-11	3	-9	4	-7	x	x
SMILES	SIAE primary	ABHD4 inh	HTRA1 inh	DDE Tn6 FP inh	Tn7 DDE FP	TCR CD3 inh	BSA TAMRA ctr	TCR-CD3 inh conf
COc1ccc(-n2c(SCC(=O)Nc3cc(C)c(NC(=O)c4ccccc4)cc3OC)nnc2-c2ccco2)cc1	-6	-10	x	1	-9	x	x	x
COc1ccc(C2C(C#N)=C(N)OC3=C2C(=O)CCC3)cc1Cn1nc(C)c([N+](=O)[O-])c1C (stereo not drawn)	4	5	-3	3	0	42*	-1	1
CC(C)CNC(=O)OCc1cn(Cc2cccc(C(F)(F)F)c2)nn1	1	1	x	13	0	x	x	x
CN1CCN(C(=O)c2cc3c(c(-c4cccc(-c5cccnc5)c4)n2)[C@@H](CCO)N(C(=O)CC2CC2)C3)CC1	3	-9	x	-1	5	25*	1	0
COc1ccc(-c2coc3c(C(=O)NCc4ccc(OC)c(OC)c4)cccc23)c(C)c1	-12	-17	x	0	5	0	x	x
Cc1ccc2c(=O)cc(C(F)F)oc2c1	5	-1	6	7	-1	23*	-4	-1
Cc1nc2ccc(N=NC3=C(O)CCCC3=O)cc2s1	6	3	-2	-5	-2	-2	x	x
O=C(O)c1ccccc1-c1ccc(C=c2sc3nc4cc(Br)cnc4n3c2=O)o1	6	28	x	-48	-11	27*	-16	23*
COc1cc(/C=N/NC(=O)c2cc(O)cc(O)c2)ccc1OC(=O)c1ccccc1	-29	-27	-29	-20	-2	20*	-10	26*
O=C1CC(c2ccc(O)c(O)c2)Oc2c1ccc(O)c2O (stereo not drawn)	11	28	34	1	3	28*	-23	33*
O=C(N/N=C/c1cn(-c2ccccc2)nc1-c1cc2ccccc2o1)c1c[nH]c2ccccc12	-82	-61	-94	-11	-7	25*	11	16
CC(=O)NC(C1C(=O)CC(C)(C)CC1=O)(C(F)(F)F)C(F)(F)F	-2	-3	-7	-9	4	7	x	x
NC(=O)c1ccsc1NC(=O)COC(=O)CNC(=O)c1ccc(Cl)cc1	-1	-3	-2	5	0	-2	x	x
O=C(NCc1ccco1)c1ccc2sc([C@@H]3O[C@H](CO)[C@H](O)[C@H](O)[C@H]3O)nc2c1	-2	3	x	-4	-2	-5	x	x

Assay outcomes (PubChem)
